A selection: hits, their analogues and other compounds. The true share with any hit is near 6.8%.
HSF1 activator = increases HSF-1 driven luciferase reporter signal; hit rate 1.7% among 300,000; NIH3T3-HGL HSF-1 luciferase reporter, MG132, 8 h; 100% = twice DMSO control signal; activation, % at 9 µM;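 active means mean replicate activation of at least 50% with a set share of replicates each reaching 50%; inconclusive means only one of those two conditions met; inactive means mean below 50% and too few replicates reaching it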
HSF1 inh = HSF1 inhibition. NIH3T3-HGL HSE-luciferase, MG132-induced, luminescence 8 h; stronger effect = lower value. activity change, negative = inhibition, % at 7.5 µM (by protocol). hit rate 0.77% among 300,000. AID 2098;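 active means more than half of replicate wells show activity change below -50%, luminescence cut by over half; inconclusive means some wells, but at most half, below -50%; inactive means no replicate well below -50%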;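 further: luciferase reports HSF-1 transcriptional activity via heat shock element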
AI-2 QS mod = modulators of Vibrio harveyi AI-2 quorum sensing system | Vibrio harveyi JMH597 AI-2 luminescence/OD600 ratio, 9 h; stronger effect = lower value; strain lacks LuxN and CqsS sensors; 0 = neutral-control median | activity change, % at 7.5 µM | hit rate 0.4% among 300,000; in the data active means activity change below about -75%, passing the limit was not always enough; inconclusive means no clear call, values can overlap the other calls;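 further: luminescence divided by OD600 gain over 9 h not by final OD600 alone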
ALR H2O2 inh = human ALR oxidase inhibition via reduced H2O2; P55789; purified ALR, DTT oxidation, H2O2 HRP-luminol luminescence; inhibition, % (test concentration not listed); hit rate 3.8% among 290,000; AID 485317;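 active means mean replicate inhibition above about 79%, with every replicate also reaching it, limit read from the data; inconclusive means only one of the two criteria met; inactive means mean below limit and not every replicate reaching it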
Target sequence (P55789 whole entry, looked up): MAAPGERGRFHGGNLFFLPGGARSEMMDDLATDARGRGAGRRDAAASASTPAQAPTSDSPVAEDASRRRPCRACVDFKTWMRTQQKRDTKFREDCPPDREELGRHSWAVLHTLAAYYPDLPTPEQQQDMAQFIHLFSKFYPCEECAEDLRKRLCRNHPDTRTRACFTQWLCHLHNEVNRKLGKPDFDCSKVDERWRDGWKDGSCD
HCV core dimer = HCV core protein dimerization inhibition | TR-FRET GST/Flag-core106 dimerization, 1536-well | inhibition, % at 5 µM | hit rate 0.33% among 300,000;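 active means inhibition above the mean of all tested compounds plus 3 SD, set per screening campaign, cut at about 45% in these data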
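Assay system: Tagged HCV core106 pair (GST and Flag) | Buffer or medium: KF-containing HEPES buffer, pH 7.45, DTT, CHAPS, BSA | Also added: Eu donor and XL665 acceptor anti-tag antibodies | Dosing: One concentration, 5 µM, in 0.5% DMSO | Timing: 4 h at 22.5 °C | Technique: TR-FRET 671 and 617 nm emission | Repeats: Singlicate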
PHOSPHO1 block = inhibitors of human PHOSPHO1 phosphatase; Q8TCT1; recombinant PHOSPHO1, absorbance phosphatase assay; inhibition, % at 13.3 µM; hit rate 1.1% among 290,000; AID 1565; in the data active means inhibition above about 60%
Target sequence (Q8TCT1 whole entry, looked up): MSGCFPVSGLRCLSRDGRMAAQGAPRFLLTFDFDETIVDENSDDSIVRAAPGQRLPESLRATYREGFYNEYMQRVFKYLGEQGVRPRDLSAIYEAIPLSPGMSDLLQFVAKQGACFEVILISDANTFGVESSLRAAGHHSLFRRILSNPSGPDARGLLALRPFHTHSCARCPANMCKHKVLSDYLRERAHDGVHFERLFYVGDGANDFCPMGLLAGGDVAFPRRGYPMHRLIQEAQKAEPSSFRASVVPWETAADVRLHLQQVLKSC
JMH597 growth = retest Vibrio harveyi JMH597 growth inhibition | shares compounds with AI-2 QS mod | OD600 absorbance, 9 h; lacks LuxN and CqsS sensors | growth inhibition, % at 7.5 µM | hit rate 1% among 750 | AID 2726;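 active means every replicate shows growth inhibition above 50%; inconclusive means at least half, but not all, replicates pass that cutoff; inactive means fewer than half of replicates pass it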
BB721 lum counter = retest counter-screen: lowers luminescence of constitutive-QS Vibrio harveyi BB721. hit rate 95% among 750. shares compounds with AI-2 QS mod. 9 h. inhibition, % at 7.5 µM;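 active means inhibition above about 80% in every replicate, not just on average, limit read from the data; inconclusive means at least half of replicates past the limit, but not all; inactive means fewer than half of replicates past the limit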
BB721 growth = retest: blocks Vibrio harveyi BB721 growth; shares compounds with AI-2 QS mod; growth inhibition, % at 7.5 µM; AID 2728; OD600 absorbance, 9 h; hit rate 3% among 750;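 active means every replicate shows growth inhibition above 50%; inconclusive means at least half but not all replicates above 50% inhibition; inactive means under half of replicates above 50% inhibition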
JMH597 AI-2 mod = Vibrio harveyi AI-2 signaling luminescence modulation – JMH597 strain, confirmation | Vibrio harveyi JMH597 AI-2 quorum sensing luminescence, 9 h; luxN and CqsS knockout, AI-2 only | shares compounds with AI-2 QS mod | inhibition, % at 7.5 µM | AID 2736 | hit rate 97% among 750;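 active means every replicate shows more than 75% inhibition of signal versus neutral control wells; inconclusive means half to three quarters of replicates exceed 75% inhibition; inactive means fewer than half of replicates exceed 75% inhibition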
Each line names hits and unclear results; the compound was inactive in the other large screens (follow-up assays come after a bar, where shown).

CC(=O)c1ccc(NC(=O)COC(=O)c2ccc(F)cc2F)cc1	AI-2 QS mod -90 | JMH597 growth inactive | BB721 lum counter 97 | BB721 growth inactive | JMH597 AI-2 mod 98
O=C(CSc1nnc(SCc2ccccc2)s1)N/N=C/c1c(Cl)cccc1Cl	none
COc1cccc(-n2c(=S)sc3c(=O)n(-c4ccccc4OC)c(=S)[nH]c32)c1	none
CC(C)Oc1ccc(NC(=O)C2CCCNC2=O)cc1 (configuration not stated)	AI-2 QS mod inconclusive | JMH597 growth inactive | BB721 lum counter 89 | BB721 growth inactive | JMH597 AI-2 mod 93
N#C/C(=C\c1ccc(Sc2ccc(Cl)cc2)o1)c1nc2ccccc2[nH]1	none (no result: HSF1 activator, HSF1 inh, AI-2 QS mod)
Cc1ccc(OCC(=O)NNC(=O)CCC(=O)NCc2ccccc2)cc1	none
O=C(CNC(=O)c1ccc(Br)cc1)NCc1cccnc1	none (no result: AI-2 QS mod)
CN(C)S(=O)(=O)c1ccc(C(=O)OCn2nnc3ccccc3c2=O)cc1	AI-2 QS mod -89 (no result: ALR H2O2 inh) | JMH597 growth inactive | BB721 lum counter 96 | BB721 growth inactive | JMH597 AI-2 mod 97
CCn1c(CSc2ncccn2)nnc1SCC(=O)N1CCCCC1	none
COc1ccc(CC(=O)Nc2ccc(S(=O)(=O)Nc3nccs3)cc2)cc1	AI-2 QS mod inconclusive | JMH597 growth inactive | BB721 lum counter 84 | BB721 growth inactive | JMH597 AI-2 mod 89
O=C(CN1C(=O)c2ccccc2C1=O)Nc1ccc(S(=O)(=O)NCC2CCCO2)cc1 (configuration not stated)	AI-2 QS mod -91 | JMH597 growth inactive | BB721 lum counter 96 | BB721 growth inactive | JMH597 AI-2 mod 97
CCOc1ccc(NC(=O)CN2C(=O)CSC(C)C2=O)cc1 (configuration not stated)	AI-2 QS mod -78, ALR H2O2 inh inconclusive | JMH597 growth inactive | BB721 lum counter 91 | BB721 growth inactive | JMH597 AI-2 mod 93
CCOc1ccc(NC(=O)CN2C(=O)NC(C)(c3ccc(OC(F)F)cc3)C2=O)cc1 (configuration not stated)	AI-2 QS mod -93 | JMH597 growth inactive | BB721 lum counter 94 | BB721 growth 57 | JMH597 AI-2 mod 96
O=C(NNC(=O)c1ccccc1[N+](=O)[O-])c1ccccc1[N+](=O)[O-]	none (no result: HSF1 activator, HSF1 inh, ALR H2O2 inh)
CC1CCN(C(=O)c2cc(-c3ccco3)on2)CC1	none (no result: ALR H2O2 inh)
Cc1cc(=O)oc2cc(OCC3CC(c4ccccc4)=NO3)ccc12 (configuration not stated)	AI-2 QS mod -86 | JMH597 growth inactive | BB721 lum counter 95 | BB721 growth inactive | JMH597 AI-2 mod 96
Nc1nonc1C(=O)NCCNC(=O)c1cccc(Cl)c1	none
O=[N+]([O-])c1cc(-c2nc3nc4ccccc4nc3n2CCc2ccccc2)cc([N+](=O)[O-])c1	none
CCOc1c(Br)cc(C(N)=O)cc1OCc1ccccc1	ALR H2O2 inh inconclusive
C=CCNC(=O)C1CCN(S(=O)(=O)c2ccc3ccccc3c2)CC1	AI-2 QS mod -81 (no result: PHOSPHO1 block) | JMH597 growth inactive | BB721 lum counter inactive | BB721 growth inactive | JMH597 AI-2 mod 99
CCOC(=O)c1ccc(NC(=O)CSc2nc3ncccc3[nH]2)cc1	AI-2 QS mod -91 | JMH597 growth inactive | BB721 lum counter 97 | BB721 growth inactive | JMH597 AI-2 mod 97
CN1CCN(S(=O)(=O)c2ccc(Oc3ccc(Br)cc3F)nc2)CC1	AI-2 QS mod -84 (no result: PHOSPHO1 block) | JMH597 growth inactive | BB721 lum counter 82 | BB721 growth inactive | JMH597 AI-2 mod 99
Cc1cc2n(n1)C(c1ccccc1)CC(c1ccc(Br)cc1)=N2 (configuration not stated)	none (no result: HSF1 activator, HSF1 inh, AI-2 QS mod)
O=C(NCCc1c[nH]c2ccccc12)C(=O)c1c[nH]c2ccccc12	AI-2 QS mod -90 | JMH597 growth inactive | BB721 lum counter 96 | BB721 growth inactive | JMH597 AI-2 mod 97
Cc1ccc(CNc2oc(-c3cccs3)nc2C#N)cc1	AI-2 QS mod -94 | JMH597 growth inactive | BB721 lum counter 97 | BB721 growth inconclusive | JMH597 AI-2 mod 98
O=C(N/N=C/c1ccc(Cl)cc1Cl)C(=O)NC1CC1	none
O=C(COc1cccc(C(F)(F)F)c1)Nc1ccc2[nH]ncc2c1	AI-2 QS mod -79 | JMH597 growth inactive | BB721 lum counter 87 | BB721 growth inactive | JMH597 AI-2 mod 91
CC(Oc1ccccc1)C(=O)Nc1ccc(S(=O)(=O)NCC2CCCO2)cc1 (configuration not stated)	AI-2 QS mod inconclusive | JMH597 growth inactive | BB721 lum counter 97 | BB721 growth inactive | JMH597 AI-2 mod 100
O=C(Cn1c(=O)sc2ccccc21)Nc1ccc(S(=O)(=O)N2CCCCC2)cc1	AI-2 QS mod -90 (no result: ALR H2O2 inh) | JMH597 growth inactive | BB721 lum counter 96 | BB721 growth inactive | JMH597 AI-2 mod 99
CCOc1ccc(NC(=O)CN2C(=O)NC(CCSC)C2=O)cc1 (configuration not stated)	AI-2 QS mod -79 | JMH597 growth inactive | BB721 lum counter 91 | BB721 growth inactive | JMH597 AI-2 mod 94
CCCCCn1c(NC(=O)c2ccco2)c(S(=O)(=O)c2ccc(C)cc2)c2nc3ccccc3nc21	none
Cc1ccccc1OCC(=O)NNC(=S)NC(=O)c1ccccc1[N+](=O)[O-]	none (no result: ALR H2O2 inh)
O=C1CCCC(=O)N1c1ccc(Oc2ccc(Cl)cc2)cc1	AI-2 QS mod -84 | JMH597 growth inactive | BB721 lum counter 89 | BB721 growth inactive | JMH597 AI-2 mod 92
CC(=O)Nc1ccc(OCC(O)Cn2nc(C)c(C)c2C)cc1 (configuration not stated)	none
CC(C)=CCc1c(O)ccc2c1OC(c1ccc(O)c(O)c1)CC2=O (configuration not stated)	ALR H2O2 inh inconclusive
CC(C)c1ccc(NC2CCCN(C(=O)c3ccc(Cn4cnnn4)cc3)C2)cc1 (configuration not stated)	none
Cc1ncoc1C(=O)Nc1ncc([N+](=O)[O-])s1	none (no result: ALR H2O2 inh)
Cc1onc(-c2ccccc2Cl)c1C(=O)NCc1ccc(F)cc1	none
COc1ccc(C(=O)N2CCN(C)C(=O)[C@@H]2C)cc1OC1CCN(C(C)=O)CC1	none
O=C(CNC(=O)c1ccccc1)N/N=C/c1ccccc1Cl	AI-2 QS mod -90 | JMH597 growth inactive | BB721 lum counter 96 | BB721 growth inactive | JMH597 AI-2 mod 97
O=C(CCN1CCN(c2ccccc2)CC1)Nc1ccccc1	none (no result: PHOSPHO1 block)

Source: PubChem BioAssay
